Source: ChEMBL document CHEMBL1158342, “Synthesis and biological activity evaluation of 1H-benzimidazoles via mammalian DNA topoisomerase I and cytostaticity assays” (Eur J Med Chem, 2009)
Active and inactive are the calls of the source. The calls are words filed in the database; no cut-off is given here.

What was measured:
Bos taurus [1] = species: Bos taurus; experiment: Inhibition of calf thymus DNA topoisomerase 1-mediated relaxation of supercoiled pBR322 plasmid DNA by agarose gel electrophoresis
Outline: (§1)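 Reaction contained 1 unit calf thymus topo I and supercoiled pBR322 in 35 mM Tris-HCl pH 8.0, 72 mM KCl, 5 mM MgCl2, 5 mM DTT, 5 mM spermidine and 0.1% BSA, with or without compound, at 37 °C. Products were run on 1% agarose in TBE at 5 V/cm, stained with ethidium bromide and photographed under UV. Supercoiled and relaxed bands were quantified from gel images.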

Bos taurus [2] = species: Bos taurus; experiment: Inhibition of calf thymus DNA topoisomerase 1-mediated relaxation of supercoiled pBR322 plasmid DNA at 1 ug/ml by agarose gel electrophoresis; outline: as §1
A-431 = experiment: Cytotoxicity against human A431 cells after 72 hrs by MTT assay; format: functional, cell-based; conditions: A-431, 72 h
Outline: (§2)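 Cells seeded at 5000/well and left to attach overnight, then given fresh medium containing compound over […] and incubated 72 h. Viability read by MTT: 4 h contact, crystals dissolved in DMSO over 60 min of shaking, absorbance at 545 nm. Untreated wells served as controls; DMSO at most 0.3%. Two plates with at least five parallel wells each; IC50 from fitted dose–response curves.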

HeLa = experiment: Cytotoxicity against human HeLa cells after 72 hrs by MTT assay; format: functional, cell-based; outline: as §2
MCF7 = experiment: Cytotoxicity against human MCF7 cells after 72 hrs by MTT assay; format: functional, cell-based; conditions: MCF7, 72 h; outline: as §2

Structure (SMILES)	inhibition (Bos taurus [1])	inhibition (Bos taurus [2])	IC50 (A-431) [µM]	IC50 (HeLa) [µM]	IC50 (MCF7) [µM]
Oc1ccccc1-c1nc2cc(Cl)ccc2[nH]1	Dose-dependent effect	99%	6.16	6.04	6.94
CCN(CC)CCOc1ccccc1-c1nc2cc(Cl)ccc2[nH]1	Dose-dependent effect	inactive	–	–	–
Clc1ccc2[nH]c(-c3ccccc3OCCN3CCOCC3)nc2c1	Dose-dependent effect	inactive	–	–	–
COc1cccc2c1C(=O)c1c(O)c3c(c(O)c1C2=O)C[C@@](O)(C(=O)CO)C[C@@H]3O[C@H]1C[C@H](N)[C@H](O)[C@H](C)O1 [DOXORUBICIN]	–	–	0.19	0.16	0.31
Oc1ccccc1-c1nc2ccccc2[nH]1	Dose-dependent effect	95.4%	> 30	26.4	16

Second part, led by results:

inhibition (Bos taurus [1])	inhibition (Bos taurus [2])	Structure (SMILES)	IC50 (A-431) [µM]	IC50 (HeLa) [µM]	IC50 (MCF7) [µM]
Dose-dependent effect	90.2%	c1ccc(-c2nc3ccccc3[nH]2)c(OCCN2CCCC2)c1	> 30	19.8	> 30
Dose-dependent effect	inactive	c1ccc(-c2nc3ccccc3[nH]2)c(OCCN2CCCCC2)c1	–	–	–
Dose-dependent effect	inactive	Clc1ccc2[nH]c(-c3ccccc3OCCN3CCCCC3)nc2c1	–	–	–
Dose-dependent effect	inactive	c1ccc(-c2nc3ccccc3[nH]2)c(OCCN2CCOCC2)c1	–	–	–
Dose-dependent effect	inactive	Clc1ccc2[nH]c(-c3ccccc3OCCN3CCCC3)nc2c1	–	–	–
